Source: PubChem BioAssay (several laboratories)
PostGolgi yeast: phenotypic screen on post-Golgi transport, primary screen; post-Golgi transport phenotypic cell assay; inhibition, % at 10 µM; hit rate 0.9% among 98,000; AID 739, 2007;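 further: yeast cells grown in 1536-well plates; yeast grown about 18 h at 30C before absorbance read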
tolC growth inh: growth inhibitors of E. coli tolC mutant, primary screen, strain BW25113 ΔtolC::kan, 384-well; OD615; growth inhibition, % at 10 µM (by protocol); hit rate 2.2% among 65,000; AID 573, 2007;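 active means growth inhibition at or above a cutoff equal to the mean over every tested compound plus 3 SD, cut at about 60% in these data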;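 further: growth measured after 20 h incubation at 37 °C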
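System: E. coli ΔtolC::kan strain BW25113; Buffer or medium: LB broth supplemented with 50 µg/mL kanamycin; Compound: 10 µM final, single dose; Incubation: bacterial growth with compound for 20 h at 37 °C; Signal: A615 absorbance measurement; Evaluation: growth inhibition in percent.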
Ecoli WT expand: growth inhibitors of wild-type E. coli, primary screen, strain BW25113, expanded library, OD600; OD600 absorbance; growth inhibition, % at 100 µM; hit rate 0.15% among 98,000;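 active means growth inhibition above about 50% at one test dose, limit read from the data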;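 further: growth measured after 20 h incubation at 37 °C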
DAT uptake mod: changed hDAT dopamine uptake under cocaine IC80, either direction, primary screen, cocaine antagonist project, cell-based, LLC-PK1 hDAT, [14C]-dopamine uptake, MLSMR; LLC-PK1 hDAT cells, [14C]-dopamine uptake with cocaine IC80; actives deviate in either direction; Sodium-dependent dopamine transporter (Homo sapiens), Q01959; hit rate 1.3% among 110,000; AID 449768, 2010; B-score at 10 µM;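 active means Z score or B-score, a plate-position-corrected score, falls beyond the plate's 99.7% confidence bounds, in either direction; inactive means both scores lie inside the 99.7% bounds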
Target sequence (Q01959 whole entry, looked up): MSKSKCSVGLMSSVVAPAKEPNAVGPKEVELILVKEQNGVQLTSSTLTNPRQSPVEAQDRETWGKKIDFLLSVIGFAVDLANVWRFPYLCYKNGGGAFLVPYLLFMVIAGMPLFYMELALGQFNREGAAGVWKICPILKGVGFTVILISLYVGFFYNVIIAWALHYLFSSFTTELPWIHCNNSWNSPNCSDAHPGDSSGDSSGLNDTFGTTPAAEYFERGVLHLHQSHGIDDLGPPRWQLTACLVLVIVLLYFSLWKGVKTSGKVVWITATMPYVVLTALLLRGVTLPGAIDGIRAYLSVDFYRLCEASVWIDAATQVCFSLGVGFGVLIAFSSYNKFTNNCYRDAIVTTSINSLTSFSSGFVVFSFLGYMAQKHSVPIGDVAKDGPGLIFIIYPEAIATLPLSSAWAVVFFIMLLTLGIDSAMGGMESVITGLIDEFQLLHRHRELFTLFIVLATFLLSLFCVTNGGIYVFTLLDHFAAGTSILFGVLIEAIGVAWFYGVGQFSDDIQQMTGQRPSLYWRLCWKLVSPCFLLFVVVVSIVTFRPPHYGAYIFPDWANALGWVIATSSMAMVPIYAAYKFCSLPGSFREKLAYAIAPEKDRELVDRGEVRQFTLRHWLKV
PostGolgi ctrl: growth inhibition of yeast control strain, primary screen, counter-screen for post-Golgi transport modulator project; AID 738, 2007; efflux-deficient yeast background strain, growth absorbance A615, 16 h; inhibition, % at 10 µM; hit rate 5% among 98,000
D1 mod: D1 CRE-luciferase signal change, two-sided – cell-based, HEK293 D1, dopamine EC30, D1 allosteric modulator project, primary screen. hit rate 5.9% among 58,000. B-score at 10 µM. AID 641, 2007. dopamine EC30 potentiation; actives deviate in either direction. D(1A) dopamine receptor (Homo sapiens), P21728;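 active means luminescence count or its row- and column-corrected plate score outside the 99.7% band of the plate's sample wells, on either side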
Of the large screens only hits and unclear results are named; the others gave an inactive call. Only some compounds are listed: those with a hit (about 9.3% of all), similar ones and a draw of the others. Unless noted, no stated cut-off is given here; in the data, active means inhibition above about 30%; inactive means the rest.

CCOc1cccc(-c2nnc3sc(C4CCCCC4)nn23)c1	PostGolgi ctrl 33 (no result: D1 mod)
O=C(C1=C[C@H](c2ccccc2)C[C@H](OCCCCO)O1)N1CCOCC1	none (no result: PostGolgi yeast, tolC growth inh, Ecoli WT expand, PostGolgi ctrl, D1 mod)
Cc1cc(Cl)cc(C)c1OCCCCn1ccnc1	tolC growth inh 91.8
Cc1cc(C)n(CCCNCC(O)c2ccccc2)n1 (stereo not drawn)	none
O=C(O)C1CC(=O)N(c2ccc(Br)cc2)C1 (stereo not drawn)	PostGolgi ctrl 42.5
CC(C)C(C)NC(=O)COc1ccc(-c2ccccc2)cc1 (stereo not drawn)	PostGolgi yeast 32 (no result: tolC growth inh, D1 mod)
Cc1ccc(C(=O)Oc2cc(C)n(C)c(=O)c2)cc1	none (no result: tolC growth inh, D1 mod)
OC(Cn1ccnc1)c1ccc(Cl)cc1Cl (stereo not drawn)	PostGolgi yeast 76
S=c1[nH]nc(-c2ccncc2)n1Cc1ccco1	none
Cc1nc2c(-c3ccc(F)cc3)c(C)nn2c(C)c1CCC(=O)N1CCN(c2ccccc2)CC1	none (no result: tolC growth inh, D1 mod)
c1ccc2[nH]c(CSc3ncnc4c3oc3ccccc34)nc2c1	none
N#Cc1ccc(CSc2nnc(-c3ccccn3)n2-c2ccccc2)cc1	none (no result: D1 mod)
CN1CCN(S(=O)(=O)c2ccc(NC(=O)c3cccs3)cc2)CC1	none
Cc1ccc(C2(C)NC(=O)N(CC(=O)Nc3cc(C)on3)C2=O)cc1 (stereo not drawn)	PostGolgi ctrl 31 (no result: tolC growth inh, D1 mod)
COc1ccc(Br)cc1S(=O)(=O)n1ccnc1C	DAT uptake mod 2.66
CC1CCCN(Cc2c(O)ccc3c(=O)c(-c4nc5ccccc5s4)c(N)oc23)C1 (stereo not drawn)	DAT uptake mod 2.54 (no result: tolC growth inh, D1 mod)
CC(C)CCN1C(=O)c2ccc(C(=O)NCC3CCCO3)cc2C1=O (stereo not drawn)	none (no result: D1 mod)
CC1=NC(C(F)(F)F)(C(F)(F)F)C2=C(CC(C)(C)CC2=O)N1Cc1ccco1	none
O=C(Oc1cccc(Nc2ncnc3ccccc23)c1)c1ccccc1Cl	PostGolgi ctrl 69 (no result: tolC growth inh, D1 mod)
CSC(=NNC(=O)c1ccc(O)cc1)SC	none (no result: tolC growth inh, D1 mod)
CNC(=S)N1C2CCC1CC(NC(=O)NC13CC4CC(CC(C4)C1)C3)C2 (stereo not drawn)	none (no result: tolC growth inh, D1 mod)
CCOC(=O)Cc1csc(NC(=O)COc2ccc(N(C)S(=O)(=O)c3cccs3)cc2)n1	none
COc1ccc(Cn2c(SCc3ccc(C)cc3)nc3cc(OC)c(OC)cc3c2=N)cc1Cl	PostGolgi yeast 33, PostGolgi ctrl 68 (no result: tolC growth inh, D1 mod)
Cc1ccc2cc(C(c3nnnn3CC3CCCO3)N3CCc4ccccc4C3)c(=O)[nH]c2c1 (stereo not drawn)	PostGolgi ctrl 42
CCCC(C(=O)c1ccccc1)n1cncn1 (stereo not drawn)	none
CC(C)(C)c1nc(SCC(=O)Nc2nc3c(s2)CCCC3)c2ccccc2n1	PostGolgi ctrl 34 (no result: tolC growth inh, D1 mod)
CCOC(=O)c1ccc(NC(=O)CC2OCCN(CC)C2=O)cc1 (stereo not drawn)	PostGolgi ctrl 35 (no result: D1 mod)
Cc1cc(C)nc(SCC(=O)Nc2ccc(N3CCOCC3)c(Cl)c2)n1	none
CC(C)c1ccc(NC(=O)C2CC(=O)N=C(N)S2)cc1 (stereo not drawn)	none
Cc1ccc(Cl)cc1N1CCN(C(=O)c2ccc(NS(=O)(=O)c3c(C)noc3C)cc2)CC1	tolC growth inh 71 (no result: DAT uptake mod)
CCOC(=O)N1CCN(c2c(NCCCN3CCCCCC3)c(=O)c2=O)CC1	none (no result: tolC growth inh, D1 mod)
COC(=O)[C@@H](NC(=O)NCc1ccccc1Cl)C(C)C	none
Cc1ccc(C(=O)C2CCN(CC(=O)Nc3nc(C)cs3)CC2)cc1	none (no result: tolC growth inh, D1 mod)
Oc1c(C(c2cccs2)N2CCN(c3cccc(Cl)c3)CC2)sc2ncnn12 (stereo not drawn)	tolC growth inh 100.0
Cc1ccc(-c2nc(Nc3ccccc3)n[nH]2)cc1	DAT uptake mod -3
CCOc1ccccc1NC(=O)N1CCCC(c2nc3c(nnn3Cc3ccc(C)cc3)c(=O)[nH]2)C1 (stereo not drawn)	none
c1ccc(Cc2nnc(N3CCOCC3)c3ccccc23)cc1	PostGolgi ctrl 45 (no result: tolC growth inh, D1 mod)
Cc1nn(C)c(Oc2ccc(Cl)cc2)c1C(=O)Nc1ccc(F)cc1F	none (no result: tolC growth inh, D1 mod)
